ChEMBL document CHEMBL1151442, “Genetic and phenotypic identification of fusidic acid-resistant mutants with the small-colony-variant phenotype in Staphylococcus aureus” (2007)
In brackets after ≈: the same amount, converted by molar mass.

Columns and labels:
Type in all cases: functional
[1] = test system: Staphylococcus aureus; experiment: Ratio of MIC for kanamycin-resistant Staphylococcus aureus harboring mutations in FusA gene to MIC for wild type kanamycin-susceptible Staphylococcus aureus AH001
[2] = test system: Staphylococcus aureus; experiment: Antibacterial activity against kanamycin-resistant and fusidic acid-susceptible Staphylococcus aureus AH296 harboring Gly664Ala mutation in fusA gene after 18 to 24 hrs by Etest strip assay
Method in brief: (§1)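 Etest MIC: a single colony was suspended in 0.9% NaCl to 0.5 McFarland and swabbed over Mueller-Hinton agar. The strip was applied and plates were incubated at 37°C for 18 to 24 h until an SCV lawn grew.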

[3] = test system: Staphylococcus aureus; experiment: Antibacterial activity against kanamycin-resistant and fusidic acid-susceptible Staphylococcus aureus AH292 harboring Gly664Val mutation in fusA gene after 18 to 24 hrs by Etest strip assay; method in brief: as §1
[4] = test system: Staphylococcus aureus; experiment: Antibacterial activity against kanamycin-resistant and fusidic acid-susceptible Staphylococcus aureus AH422 harboring +2 frameshift mutation at nucleotide 222 in rplF gene after 18 to 24 hrs by Etest strip assay; method in brief: as §1
[5] = test system: Staphylococcus aureus; experiment: Antibacterial activity against kanamycin-resistant and fusidic acid-susceptible Staphylococcus aureus AH417 harboring -1 frameshift mutation at nucleotide 422 in rplF gene after 18 to 24 hrs by Etest strip assay; method in brief: as §1
[6] = test system: Staphylococcus aureus; experiment: Antibacterial activity against kanamycin-resistant and fusidic acid-susceptible Staphylococcus aureus AH416 harboring deletion of nucleotide 395-398 in rplF gene after 18 to 24 hrs by Etest strip assay; method in brief: as §1
[7] = test system: Staphylococcus aureus; experiment: Antibacterial activity against fusidic acid-susceptible wild type Staphylococcus aureus 8325-4 after 18 to 24 hrs by Etest strip assay
Method in brief: (§2)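 The inoculum was a single colony suspended in 0.9% NaCl to 0.5 McFarland and swabbed over a Mueller-Hinton agar plate. An Etest gradient strip was then applied, and the plate was incubated at 37°C for 18 to 24 h until lawn growth was evident. MIC was read from the strip following the manufacturer's instructions.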

[8] = test system: Staphylococcus aureus; experiment: Antibacterial activity against fusidic acid-resistant Staphylococcus aureus AH204 harboring deletion of nucleotide 203-231 in rplF gene after 18 to 24 hrs by Etest strip assay
Method in brief: (§3)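 Mutants of lab strain 8325-4 were selected on LA with FA 2 μg/ml for 48 h at 37°C and purified on selective medium. For the MIC, one colony was suspended in 0.9% NaCl to 0.5 McFarland and swabbed onto Mueller-Hinton agar. An Etest strip was applied and plates were incubated at 37°C for 18–24 h until the lawn was evident.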

[9] = test system: Staphylococcus aureus; experiment: Antibacterial activity against fusidic acid-resistant Staphylococcus aureus AH194 harboring Pro404Leu mutation in fusA gene after 18 to 24 hrs by Etest strip assay; method in brief: as §3
[10] = test system: Staphylococcus aureus; experiment: Antibacterial activity against fusidic acid-resistant Staphylococcus aureus AH198 harboring Gly452Ser mutation in fusA gene after 18 to 24 hrs by Etest strip assay; method in brief: as §3
[11] = test system: Staphylococcus aureus; experiment: Antibacterial activity against fusidic acid-resistant Staphylococcus aureus AH201 harboring Gly452Cys mutation in fusA after 18 to 24 hrs by Etest strip assay; method in brief: as §3
[12] = test system: Staphylococcus aureus; experiment: Antibacterial activity against fusidic acid-resistant Staphylococcus aureus AH197 harboring Leu456Phe mutation in fusA gene after 18 to 24 hrs by Etest strip assay; method in brief: as §3
[13] = test system: Staphylococcus aureus; experiment: Antibacterial activity against fusidic acid-resistant Staphylococcus aureus AH206 harboring Arg464Ser mutation in fusA gene after 18 to 24 hrs by Etest strip assay; method in brief: as §3
[14] = test system: Staphylococcus aureus; experiment: Antibacterial activity against fusidic acid-resistant Staphylococcus aureus AH190 harboring Arg464His mutation in fusA gene after 18 to 24 hrs by Etest strip assay; method in brief: as §3
[15] = test system: Staphylococcus aureus; experiment: Antibacterial activity against fusidic acid-resistant Staphylococcus aureus AH193 harboring TAA stop codon at nucleotide 299 in rplF gene after 18 to 24 hrs by Etest strip assay; method in brief: as §3
[16] = test system: Staphylococcus aureus; experiment: Antibacterial activity against fusidic acid-resistant Staphylococcus aureus AH199 harboring TAA stop codon at nucleotide 241 in rplF gene after 18 to 24 hrs by Etest strip assay; method in brief: as §3
[17] = test system: Staphylococcus aureus; experiment: Antibacterial activity against fusidic acid-resistant Staphylococcus aureus AH202 harboring CTG start codon at nucleotide 1 in rplF gene after 18 to 24 hrs by Etest strip assay; method in brief: as §3
[18] = test system: Staphylococcus aureus; experiment: Antibacterial activity against kanamycin-susceptible wild type Staphylococcus aureus AH001 after 18 to 24 hrs by Etest strip assay; method in brief: as §2
[19] = test system: Staphylococcus aureus; experiment: Antibacterial activity against kanamycin-resistant Staphylococcus aureus AH366 (SCV-38) harboring Pro114His mutation in fusA gene after 18 to 24 hrs by Etest strip assay
Method in brief: (§4)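 SCVs of a Rifr 8325-4 derivative were selected on LA with KAN at 8, 16 or 24 μg/ml for 48 h at 37°C. They were purified at the same KAN level and screened on LA plus FA 1 μg/ml.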

[20] = test system: Staphylococcus aureus; experiment: Antibacterial activity against kanamycin-resistant Staphylococcus aureus AH334 (SCV-6) harboring Thr436Ile mutation in fusA gene after 18 to 24 hrs by Etest strip assay; method in brief: as §4
[21] = test system: Staphylococcus aureus; experiment: Antibacterial activity against kanamycin-resistant Staphylococcus aureus AH336 (SCV-8) harboring His438Asn mutation in fusA gene after 18 to 24 hrs by Etest strip assay; method in brief: as §4
[22] = test system: Staphylococcus aureus; experiment: Antibacterial activity against kanamycin-resistant Staphylococcus aureus AH338 (SCV-10) harboring Arg464Cys mutation in fusA gene after 18 to 24 hrs by Etest strip assay; method in brief: as §4
[23] = test system: Staphylococcus aureus; experiment: Antibacterial activity against kanamycin-resistant Staphylococcus aureus AH347 (SCV-19) harboring Arg659Ser mutation in fusA gene after 18 to 24 hrs by Etest strip assay; method in brief: as §4
[24] = test system: Staphylococcus aureus; experiment: Antibacterial activity against kanamycin-resistant Staphylococcus aureus AH352 (SCV-24) harboring -1 frameshift mutation at nucleotide 106 in rplF gene after 18 to 24 hrs by Etest strip assay; method in brief: as §4
[25] = test system: Staphylococcus aureus; experiment: Antibacterial activity against kanamycin-resistant Staphylococcus aureus AH377 (SCV-49) harboring +1 frameshift mutation at nucleotide 23 in rplF gene after 18 to 24 hrs by Etest strip assay; method in brief: as §4
[26] = test system: Staphylococcus aureus; experiment: Antibacterial activity against kanamycin-resistant Staphylococcus aureus AH348 (SCV-20) harboring TGA stop codon at nucleotide 244 in rplF gene after 18 to 24 hrs by Etest strip assay; method in brief: as §4
[27] = test system: Staphylococcus aureus; experiment: Antibacterial activity against kanamycin-resistant Staphylococcus aureus AH339 (SCV-11) harboring -1 frameshift mutation at nucleotide 144 in rplF gene after 18 to 24 hrs by Etest strip assay; method in brief: as §4
[28] = test system: Staphylococcus aureus; experiment: Antibacterial activity against kanamycin-resistant Staphylococcus aureus AH360 (SCV-32) harboring ATA start codon at nucleotide 3 in rplF gene after 18 to 24 hrs by Etest strip assay; method in brief: as §4
[29] = test system: Staphylococcus aureus; experiment: Antibacterial activity against kanamycin-resistant Staphylococcus aureus AH362 (SCV-34) harboring TAA stop codon at nucleotide 282 in rplF gene after 18 to 24 hrs by Etest strip assay; method in brief: as §4
[30] = test system: Staphylococcus aureus; experiment: Antibacterial activity against kanamycin-resistant Staphylococcus aureus AH386 (SCV-58) harboring -1 frameshift mutation at nucleotide 90 in rplF gene after 18 to 24 hrs by Etest strip assay; method in brief: as §4
[31] = test system: Staphylococcus aureus; experiment: Antibacterial activity against kanamycin-resistant and fusidic acid-susceptible Staphylococcus aureus AH287 harboring Ala655Glu mutation in fusA gene after 18 to 24 hrs by Etest strip assay; method in brief: as §1
[32] = test system: Staphylococcus aureus; experiment: Antibacterial activity against kanamycin-resistant and fusidic acid-susceptible Staphylococcus aureus AH291 harboring Arg659His mutation in fusA gene after 18 to 24 hrs by Etest strip assay; method in brief: as §1

Row | Compound | fold change (FC) [1] | MIC [2] [µg/mL] | MIC [3] [µg/mL] | MIC [4] [µg/mL] | MIC [5] [µg/mL] | MIC [6] [µg/mL] | MIC [7] [µg/mL] | MIC [8] [µg/mL] | MIC [9] [µg/mL] | MIC [10] [µg/mL] | MIC [11] [µg/mL] | MIC [12] [µg/mL] | MIC [13] [µg/mL] | MIC [14] [µg/mL] | MIC [15] [µg/mL] | MIC [16] [µg/mL] | MIC [17] [µg/mL] | MIC [18] [µg/mL] | MIC [19] [µg/mL] | MIC [20] [µg/mL] | also measured
1 | CC(=O)O[C@H]1C[C@@]2(C)[C@@H](C[C@@H](O)[C@H]3[C@@]4(C)CC[C@@H](O)[C@@H](C)[C@@H]4CC[C@@]32C)/C1=C(\CCC=C(C)C)C(=O)O [FUSIDIC ACID] | 32 | 3 (≈ 5.81 µM) | 6 (≈ 11.6 µM) | 12 | 24 | 48 (≈ 92.9 µM) | 0.125 (≈ 0.242 µM) | 4 (≈ 7.74 µM) | 4 (≈ 7.74 µM) | 32 (≈ 61.9 µM) | 12 (≈ 23.2 µM) | 4 (≈ 7.74 µM) | 6 (≈ 11.6 µM) | 6 (≈ 11.6 µM) | 4 (≈ 7.74 µM) | 4 (≈ 7.74 µM) | 4 (≈ 7.74 µM) | 0.125 (≈ 0.242 µM) | 12 (≈ 23.2 µM) | 48 (≈ 92.9 µM) | MIC [21]: 8 µg/mL (≈ 15.5 µM); MIC [22]: 2 µg/mL (≈ 3.87 µM); MIC [23]: 12 µg/mL (≈ 23.2 µM); MIC [24]: 4 µg/mL; MIC [25]: 4 µg/mL; MIC [26]: 8 µg/mL (≈ 15.5 µM); MIC [27]: 6 µg/mL; MIC [28]: 24 µg/mL (≈ 46.4 µM); MIC [29]: 12 µg/mL (≈ 23.2 µM); MIC [30]: 24 µg/mL; MIC [31]: 12 µg/mL (≈ 23.2 µM); MIC [32]: 4 µg/mL (≈ 7.74 µM)
2 | NC[C@H]1O[C@H](O[C@H]2[C@H](O)[C@@H](O[C@H]3O[C@H](CO)[C@@H](O)[C@H](N)[C@H]3O)[C@H](N)C[C@@H]2N)[C@H](O)[C@@H](O)[C@@H]1O [KANAMYCIN] | 3 | 16 (≈ 33 µM) | 32 (≈ 66 µM) | 128 | 256 | 256 (≈ 528 µM) | 1.5 (≈ 3.1 µM) | 8 (≈ 16.5 µM) | 2 (≈ 4.13 µM) | 4 (≈ 8.26 µM) | 6 (≈ 12.4 µM) | 6 (≈ 12.4 µM) | 6 (≈ 12.4 µM) | 4 (≈ 8.26 µM) | 8 (≈ 16.5 µM) | 8 (≈ 16.5 µM) | 8 (≈ 16.5 µM) | 1.5 (≈ 3.1 µM) | 12 (≈ 24.8 µM) | 128 (≈ 264 µM) | MIC [21]: 16 µg/mL (≈ 33 µM); MIC [22]: 48 µg/mL (≈ 99.1 µM); MIC [23]: 12 µg/mL (≈ 24.8 µM); MIC [24]: 6 µg/mL; MIC [25]: 6 µg/mL; MIC [26]: 8 µg/mL (≈ 16.5 µM); MIC [27]: 64 µg/mL; MIC [28]: 96 µg/mL (≈ 198 µM); MIC [29]: 128 µg/mL (≈ 264 µM); MIC [30]: 256 µg/mL; MIC [31]: 16 µg/mL (≈ 33 µM); MIC [32]: 24 µg/mL (≈ 49.5 µM)
3 | CN[C@@H]1[C@H](O[C@H]2[C@H](O[C@H]3[C@H](O)[C@@H](O)[C@H](N=C(N)N)[C@@H](O)[C@@H]3N=C(N)N)O[C@@H](C)[C@]2(O)C=O)O[C@@H](CO)[C@H](O)[C@H]1O [STREPTOMYCIN] | 3 | 8 (≈ 13.8 µM) | 16 (≈ 27.5 µM) | 32 | 256 | 256 (≈ 440 µM) | 3 (≈ 5.16 µM) | 24 (≈ 41.3 µM) | 8 (≈ 13.8 µM) | 6 (≈ 10.3 µM) | 8 (≈ 13.8 µM) | 8 (≈ 13.8 µM) | 8 (≈ 13.8 µM) | 8 (≈ 13.8 µM) | 24 (≈ 41.3 µM) | 16 (≈ 27.5 µM) | 16 (≈ 27.5 µM) | 3 (≈ 5.16 µM) | 24 (≈ 41.3 µM) | 192 (≈ 330 µM) | MIC [21]: 12 µg/mL (≈ 20.6 µM); MIC [22]: 24 µg/mL (≈ 41.3 µM); MIC [23]: 32 µg/mL (≈ 55 µM); MIC [24]: 24 µg/mL; MIC [25]: 24 µg/mL; MIC [26]: 16 µg/mL (≈ 27.5 µM); MIC [27]: 128 µg/mL; MIC [28]: 192 µg/mL (≈ 330 µM); MIC [29]: 256 µg/mL (≈ 440 µM); MIC [30]: 96 µg/mL; MIC [31]: 48 µg/mL (≈ 82.5 µM); MIC [32]: 24 µg/mL (≈ 41.3 µM)
